RAD52 inh: RAD52 DNA annealing inhibitors, primary screen, biochemical, FRET, single point, set 2; inhibition, % at 18.7 µM; DNA repair protein RAD52 homolog (Homo sapiens), P43351; recombinant RAD52 DNA annealing, FRET fluorescence; AID 651710, 2012; hit rate 0.46% among 360,000;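 active = every replicate showing at least 50% inhibition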
CAL PDZ FP-1: CAL PDZ peptide-binding inhibitors, primary screen, biochemical, fluorescence polarization, Cer-tagged CAL PDZ, HTS. Golgi-associated PDZ and coiled-coil motif-containing protein (Homo sapiens), Q9HD26. purified CAL PDZ, TMR-peptide fluorescence polarization, 1 h. inhibition, % at 20 µM. hit rate 0.02% among 330,000. AID 504414, 2011;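 active = highest replicate inhibition of at least 40%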;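 note: plate controls were DMSO neutral control wells for no effect and unlabeled competitor peptide control wells for full effect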
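Test system: purified CerCALP PDZ construct; Compound dosing: one concentration, 20 µM compound; Also added: TMR-labelled reporter peptide T*-PRC34 bound in PDZ groove; Read-out: inhibition from polarization loss; Controls: unlabelled peptide and DMSO controls; Signal: FP readout, S and P plane fluorescence; Incubation: 1 h at RT.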
RAD54 branch: inhibitors of human RAD54 branch migration, primary screen, biochemical, fluorescence, single point; inhibition, % at 10.4 µM; RAD54 Holliday junction branch migration, FAM/BHQ fluorescence; hit rate 0.14% among 360,000; DNA repair and recombination protein RAD54-like (Homo sapiens), Q92698;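 active = mean normalized replicate activity at least 40 and at least half of replicates scoring 40 or more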;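 note: 0% = median of neutral control wells and 100% = median of positive control wells; inhibitors cause a drop in the FAM fluorescence signal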
CAL PDZ FP-2: untagged CAL PDZ binding inhibitors, primary screen, biochemical, fluorescence polarization, HTS; Golgi-associated PDZ and coiled-coil motif-containing protein (Homo sapiens), Q9HD26; purified CAL PDZ, TMR-peptide fluorescence polarization, 1 h; inhibition, % at 24.9 µM; hit rate 0.92% among 300,000; AID 602252, 2012;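 active = mean inhibition of at least 30% with at least half of replicates also reaching 30%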;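 note: 0% = DMSO neutral control and 100% = excess unlabeled competitor peptide PRC23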
ERp5 block: inhibitors of ERp5-driven insulin aggregation, primary screen, biochemical, turbidity, absorbance 650 nm, single point | 90 min | inhibition, % at 9.99 µM | hit rate 0.05% among 350,000;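 active = mean replicate inhibition above about 25%, with every replicate also reaching it, limit read from the data, passing the limit was not always enough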
PDI inh: inhibitors of human PDI, primary screen, biochemical, turbidity, single point, plate reader. PDI insulin aggregation turbidity, A650, 90 min. inhibition, % at 10 µM. hit rate 0.052% among 350,000. AID 588391, 2011;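 active = mean inhibition across replicates of 30% or more, whatever share of single replicates reach that level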
Target sequence (P07237 whole entry, looked up): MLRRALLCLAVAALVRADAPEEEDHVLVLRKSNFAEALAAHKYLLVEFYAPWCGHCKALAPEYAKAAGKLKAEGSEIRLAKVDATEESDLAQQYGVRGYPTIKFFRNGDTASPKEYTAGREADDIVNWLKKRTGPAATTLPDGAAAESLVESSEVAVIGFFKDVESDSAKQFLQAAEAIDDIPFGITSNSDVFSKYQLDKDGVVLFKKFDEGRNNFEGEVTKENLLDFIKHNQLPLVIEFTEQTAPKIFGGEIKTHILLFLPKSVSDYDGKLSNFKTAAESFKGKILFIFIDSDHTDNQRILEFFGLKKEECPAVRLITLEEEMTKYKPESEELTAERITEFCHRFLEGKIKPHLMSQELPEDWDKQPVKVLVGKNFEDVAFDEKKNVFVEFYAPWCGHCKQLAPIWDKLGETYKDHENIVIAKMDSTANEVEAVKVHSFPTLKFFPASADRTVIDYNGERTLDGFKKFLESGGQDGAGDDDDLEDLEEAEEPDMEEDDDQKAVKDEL
* = called active by the depositor; / = not tested or not shown; + = active, no number; ! = repeats disagree. This is a sample that favours compounds with a hit; in the whole collection about 1% have one here.

SMILES	RAD52 inh	CAL PDZ FP-1	RAD54 branch	CAL PDZ FP-2	ERp5 block	PDI inh
Cc1ccccc1SCC(=O)NCC(c1ccc(F)cc1)N1CCOCC1 (centres undefined)	-5.5	-0.6	-0.1	53.4*	4.5	-0.3
O=C1CC(c2ccc(O)cc2)Oc2cc(O)cc(O)c21 (centres undefined)	-2.8	-0.2	7.3	-3.3	-2.7	-1.6
Cc1ccc(NC(=O)CN(C)C(=O)COc2cccc3ccc(C)nc23)cc1	-9.7	-0.3	-19.8	70.7*	0.6	-2.9
COc1ccc(NC(=O)N2CCCCN3[C@H](C2)[C@@H](c2ccc(-c4ccccc4F)cc2)[C@@H]3CO)cc1	35.6	/	8.0	/	-7.9	/
CC(C)C(=O)N1CCN(c2ccccc2NC(=O)c2cccc3ccccc23)CC1	-9.0	-4.7	-9.5	46.7*	1.8	9.3
O=C(Nc1cccc(F)c1)N1C[C@@H]2N[C@H](C1)C2c1ccc(-c2ccc(F)cc2)cc1 (some centres undefined)	50.5*	/	/	/	0.6	/
COc1ccc2c3c([nH]c2c1)[C@H](CO)N(C(=O)CC1CC1)CC31CN(C(=O)CC2CC2)C1	-5.7	/	/	/	9.9	/
COc1cccc(OCCOc2ccc(/C=C3\C(=N)N4N=C(S(C)(=O)=O)SC4=NC3=O)cc2OC)c1	-18.5	-4.8	-15.3	55.0*	0.2	7.8
CN(C)C(=O)CSc1nnc([C@H](Cc2c[nH]c3ccccc23)NC(=O)OC(C)(C)C)o1	/	-1.3	-0.4	-0.8	/	45.5*
O=C(CN1CCN(C/C=C/c2ccccc2)CC1)NC(=O)NC1CCCCC1	-9.9	/	/	72.2*	0.0	-6.0
COc1ccc(S(=O)(=O)Nc2ccc3c(c2)CC(=O)N([C@@H](C)CO)C[C@@H](C)[C@H](CN(C)CC2CCCCC2)O3)cc1	4.8	/	4.9	/	-2.6	/
C[C@H](CO)N1C[C@H](C)[C@H](CN(C)C(=O)C2CCC2)Oc2ncc(C#CC3(O)CCCC3)cc2C1=O	3.6	/	-8.5	/	3.0	/
C[C@H]1CCCCO[C@@H](CN(C)C(=O)Nc2ccc(C(F)(F)F)cc2)[C@@H](C)CN([C@@H](C)CO)C(=O)c2cc(N(C)C)ccc2O1	28.4	/	-5.3	/	-1.9	/
Cc1nn(-c2cccc(Cl)c2)c2nc(C(F)(F)F)[nH]c(=O)c12	0.2	-2.1	/	43.2*	5.2	0.2
CCOc1ccc(C(=O)OCCN(CC)CC)cc1	/	-1.0	-3.6	-1.4	/	-1.3
CO[C@H]1CN(C)C(=O)c2ccc(NC(=O)Nc3ccccc3F)cc2OC[C@H](C)N(C(C)=O)C[C@@H]1C	13.8	/	-11.8	/	-3.0	/
NS(=O)(=O)c1ccc(CCNC(=O)COC(=O)C2CCC2)cc1	-13.8	-1.0	-4.9	47.1*	0.9	11.7
COc1cccc(C(=O)Nc2ccc3c(c2)OC[C@@H](C)N(C)C[C@H](C)[C@H](OC)CN(C)C3=O)c1	0.9	/	4.3	/	0.6	/
COc1cccc(-c2ccc([C@H]3[C@@H](C#N)N(C(=O)c4ccccn4)[C@H]3CO)cc2)c1	-51.8	/	-0.9	/	-6.9	/
CO[C@@H]1CN(C)C(=O)c2ccc(NC(=O)C3CC3)cc2OC[C@H](C)N(Cc2cccnc2)C[C@@H]1C	25.0	/	1.6	/	-2.0	/
CCN1CCN(c2nc(Nc3cccc(OC)c3)nc(N)c2[N+](=O)[O-])CC1	0.4	-0.4	16.6	/	3.0	6.3
COc1ccc2sc(N(CCCN(C)C)C(=O)c3ccc(S(=O)(=O)N(C)Cc4ccccc4)cc3)nc2c1	48.0	-3.6	10.1	4.9	-1.2	5.1
O=C(C[C@@H]1C=C[C@H](NC(=O)c2cccnc2)[C@@H](CO)O1)NCc1ccncn1	-10.0	/	/	/	2.1	/
O=C(NCc1ccccc1)[C@@]1(Cc2ccccc2)COC(c2ccc(OCCCO)cc2)=N1	15.0	/	-3.0	/	1.1	/
Cc1ccc2nc(-c3ccc(NC(=O)CSc4nc(N)cc(=O)[nH]4)cc3)sc2c1	-88.2	-0.4	-5.4	53.5*	0.9	5.5
SMILES	RAD52 inh	CAL PDZ FP-1	RAD54 branch	CAL PDZ FP-2	ERp5 block	PDI inh
O=C(N[C@H]1CC[C@@H](CC(=O)N2CCCCC2)O[C@H]1CO)c1cccc(F)c1	-2.8	/	-1.9	/	-3.8	/
O=C(c1ccc2nccnc2c1)N1CCCC(Nc2ccc(F)c(F)c2)C1 (centres undefined)	-8.6	-0.8	-4.1	51.3*	-21.4	1.9
CCCNC(=S)Nc1ccc(Cl)cc1C	/	-1.4	/	49.5*	/	-81.9
COc1cc2c(cc1OC)C(c1cc3cc4c(cc3[nH]c1=O)OCO4)N(C(=O)C1CC1)CC2 (centres undefined)	-8.9	-1.5	0.4	-0.8	-0.2	4.0
O=C(O)c1ccc(N/N=C/c2cn(Cc3ccccc3F)c3ccccc23)cc1	-4.3	-0.9	1.8	-4.5	0.4	-3.9
O=C(Nc1cccc(C(F)(F)F)c1)Oc1ccc(Cl)c2cccnc12	-3.1	-1.4	-12.5	35.2*	1.1	3.5
O=C(CSc1nnc(N2CCCC2)n1-c1cccc(Cl)c1)N1CCN(c2ccccn2)CC1	-4.3	/	-4.7	/	-5.5	-3.3
COc1ccccc1OCC(=O)N1CCCC(Nc2ccc(F)c(F)c2)C1 (centres undefined)	-3.5	-0.6	-10.9	+	-2.5	3.8
Cc1ccc(SCC(=O)Nc2ccccc2N2CCOCC2)cc1	3.1	-0.3	-4.2	47.9*	-0.7	4.0
COc1ccc2c3c([nH]c2c1)[C@@H](CO)N(Cc1nccs1)CC31CN(C(=O)C2CCCC2)C1	-37.3	/	/	/	80.3*	/
O=C(CCN1N=C(c2ccccc2)CCC1=O)NCCCN1CCOCC1	-4.5	-0.7	-6.9	64.4*	4.3	-3.2
COc1cccc(-c2nc(NC(C)(C)C)c3ccccc3n2)c1O	/	-0.7	7.5	-2.2	/	-7.5
CNC(=O)C[C@@H]1CC[C@@H]2[C@H](COc3ccc(NC(=O)c4cccc(OC)c4)cc3C(=O)N2C)O1	-6.1	/	10.4	/	-2.7	/
COc1cc(OC)cc(C(=O)N[C@H](C(=O)Nc2ccccc2N2CCOCC2)C(C)C)c1	/	-0.3	-1.4	38.8*	/	5.2
O=C(C[C@H]1C[C@@H]2c3cc(NC(=O)NC4CCCC4)ccc3O[C@@H]2[C@@H](CO)O1)NCc1ccc(Cl)cc1	-10.4	/	-2.8	/	98.2*	/
